# Measurements collected from several papers.
# Compare with care: the assays were run in different laboratories.
# Target: Serine/threonine-protein kinase BRSK2 (BRSK2, Homo sapiens, UniProt Q8IWQ3)
# Sequence (Q8IWQ3 1-736, as in one of the studies): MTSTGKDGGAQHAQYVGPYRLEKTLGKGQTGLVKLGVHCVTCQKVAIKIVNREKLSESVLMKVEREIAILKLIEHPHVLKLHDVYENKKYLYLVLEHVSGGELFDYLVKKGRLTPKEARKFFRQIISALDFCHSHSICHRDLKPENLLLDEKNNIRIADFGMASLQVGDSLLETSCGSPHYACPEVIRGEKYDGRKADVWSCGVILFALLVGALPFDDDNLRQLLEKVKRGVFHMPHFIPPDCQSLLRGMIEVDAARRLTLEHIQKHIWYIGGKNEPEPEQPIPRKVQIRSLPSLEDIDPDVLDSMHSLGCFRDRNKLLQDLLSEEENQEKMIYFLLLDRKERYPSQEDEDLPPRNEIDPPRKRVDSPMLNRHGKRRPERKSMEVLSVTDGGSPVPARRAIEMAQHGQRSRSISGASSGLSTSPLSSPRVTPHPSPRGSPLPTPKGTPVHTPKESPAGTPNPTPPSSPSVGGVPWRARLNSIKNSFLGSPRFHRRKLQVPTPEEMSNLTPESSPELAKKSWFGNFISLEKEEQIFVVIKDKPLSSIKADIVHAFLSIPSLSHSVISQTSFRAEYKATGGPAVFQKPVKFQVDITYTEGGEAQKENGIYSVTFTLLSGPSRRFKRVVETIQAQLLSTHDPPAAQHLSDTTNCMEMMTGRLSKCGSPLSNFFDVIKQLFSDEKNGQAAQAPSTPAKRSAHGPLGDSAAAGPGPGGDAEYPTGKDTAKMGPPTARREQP
SMILES,assay,setting,endpoint,result
CCOC(=O)c1cc2cc(-c3cc(C(=O)NCc4ccc(C(=O)O)cc4)nn3C)ccc2[nH]1,"cell-free assay, competition with immobilised ligand",0.1 µM,remaining binding,67%
CC(C)(C)C(=O)c1sc(NC2CCCCC2)nc1N,"enzyme activity, inhibitor",10 µM,remaining activity,95%
CN(C)S(=O)(=O)c1ccc2c(c1)/C(=C/c1cc3c([nH]1)CCCC3)C(=O)N2,cell-free assay,0.5 µM,remaining signal,48.7%
Nc1ncnc2occ(-c3ccc(NC(=O)Nc4cc(C(F)(F)F)ccc4F)cc3)c12,"cell-free assay, inhibitor",20 µM,remaining signal,6.6%
CN(C)C(=O)Cn1cc(-c2nc([C@@](C)(c3ccc(-c4cnc(N)nc4)cc3)C3CC3)no2)cn1,"cell-free assay, competition with immobilised ligand",1 µM,remaining binding,100%
Cc1ccc(Nc2nccc(N(C)c3ccc4c(C)n(C)nc4c3)n2)cc1S(N)(=O)=O,"enzyme activity, inhibitor",0.3 µM,inhibition,1%
O=C1NC(=O)c2cc(Nc3ccc(F)cc3)c(Nc3ccc(F)cc3)cc21,cell-free assay,0.5 µM,remaining signal,96.8%
CC(C)(O)[C@H]1CC[C@H](Nc2ccc3ncc(-c4cccc(C(F)(F)F)c4)n3n2)CC1,"enzyme activity, inhibitor",1 µM,remaining activity,94.4%
Nc1nc(Nc2ccccc2)sc1C(=O)c1c(F)cccc1F,"enzyme activity, inhibitor",10 µM,remaining activity,55%
Nc1nc(Nc2ccc(S(N)(=O)=O)cc2)nn1C(=O)c1c(F)cccc1F,cell-free assay,0.5 µM,remaining signal,49%
Cc1sc(C(=O)NC2COC2)cc1-n1cc(NC(=O)Nc2c(F)cccc2Cl)cn1,"enzyme activity, inhibitor",10 µM,remaining activity,102%
CC(C)(C)c1nc(-c2cccc(NS(=O)(=O)c3c(F)cccc3F)c2F)c(-c2ccnc(N)n2)s1,"enzyme activity, inhibitor, radiometric",1 µM,remaining activity,50%
Cc1c(C(=O)O)cc(-c2ccc(C3CCNCC3)cc2)c2ccc(-c3ccc(C(F)(F)F)cc3)cc12,"binding, competition with immobilised ligand",1 µM,remaining binding,100%
Cn1c(=O)n(-c2ccc(C(C)(C)C#N)cc2)c2c3cc(-c4cnc5ccccc5c4)ccc3ncc21,"enzyme activity, inhibitor",10 µM,remaining activity,89%
CN([C@@H]1CCc2c(CC(=O)O)c3ccccc3n2C1)S(=O)(=O)c1ccc(F)cc1,"cell-free assay, competition with immobilised ligand",1 µM,remaining binding,100%
CC/C(=N\NC(=O)NCc1cccc(O)c1)c1ccc(O)c(C)c1O,"enzyme activity, inhibitor",0.1 µM,inhibition,3.7%
COc1ccc(COc2ccc(Cc3cnc(N)nc3N)cc2OC)cc1,cell-free assay,0.5 µM,remaining signal,96.8%
CNc1cccc2cc(C(=O)Nc3ccc(C(=O)O)cc3)c(=O)[nH]c12,"enzyme activity, inhibitor",10 µM,inhibition,7.8%
CC(=O)c1c(NS(C)(=O)=O)c2cc(-c3ccc(Cl)cc3)c(-c3ccc(Cl)cc3Cl)nc2n(C)c1=O,"cell-free assay, competition with immobilised ligand",1 µM,remaining binding,90%
O=C(Nc1cnn(-c2csc(C(=O)NC3COC3)c2)c1)Nc1c(F)cccc1Cl,"enzyme activity, inhibitor",5 µM,remaining activity,100%
CCN(CC)CCNC(=O)c1c(C)[nH]c(/C=C2\C(=O)Nc3ccc(F)cc32)c1C,"enzyme activity, inhibitor",10 µM,inhibition,82%
FC(F)(F)Oc1cccc(-c2cnc3ccc(-c4ccncc4)nn23)c1,"enzyme activity, inhibitor, radiometric",5 µM,activity vs control,99%
FC(F)(F)c1ccc2c(c1)nc(-c1cccnc1)n2C1CC1,"cell-free assay, competition with immobilised ligand",1 µM,remaining binding,90%
CCCS(=O)(=O)Nc1ccc(F)c(C(=O)c2c[nH]c3ncc(-c4ccc(Cl)cc4)cc23)c1F,"enzyme activity, inhibitor",1 µM,inhibition,< 10%
CNCc1ccccc1-c1csc([C@@H](C)Nc2nc(C)nc3cc(OC)c(OC)cc23)c1,"cell-free assay, competition with immobilised ligand",1 µM,remaining binding,100%
Cc1cnc(NC2CCOCC2)nc1-n1cnc(C(=O)NC(CN)c2cc(F)cc(Cl)c2)c1 (stereo not shown),"enzyme activity, inhibitor, radiometric",1 µM,remaining activity,42%
CCS(=O)(=O)c1cc2cc(C[C@](O)(CC(C)(C)c3ccc(F)cc3C(N)=O)C(F)(F)F)[nH]c2cn1,"cell-free assay, competition with immobilised ligand",1 µM,remaining binding,100%
COc1cc(Nc2cnc(C#N)c(O[C@H](C)CN(C)C)n2)ncc1-c1cnn(C)c1,"enzyme activity, inhibitor, radiometric",10 µM,remaining activity,14%
